Compounds with a hit are over-represented: about 3.1% of the library has one in this group of screens.
Yeast growth inh = yeast BB579 growth reduction in restrictive medium; actives 0.51% (n = 140,000); S. cerevisiae BB579 growth, OD615, 48 h; AID 804; inhibition, % at 10 µM;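 active = inhibition above a set limit, 3 SD over the mean compound inhibition, cut at about 44% in these data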
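System: Saccharomyces cerevisiae DeaD strain BB579, replicative lifespan model yeast. Buffer or medium: restrictive glucose-based CSMM-D medium. Doses: one dose, 10 µM compound with 0.25% DMSO. Timing: 4 h preincubation and 48 h exposure at 30 °C. Detection: turbidity as optical density at 615 nm. Benchmarks: amphotericin B 10 µg/mL, positive.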
Insulin prom up = MIN6 insulin promoter up-regulation; MIN6 insulin promoter-GFP reporter, high-content imaging; hits give high values; z-score at 5 µM; actives 0.3% (n = 190,000);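 active = z-score above 3 at 5 µM with at least 500 cells counted in the well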
Insulin prom inh = TRM-6 insulin promoter activity inhibition; TRM-6 cells, insulin promoter-eGFP reporter, imaging; reporter expression induced with tamoxifen; inhibition, % at 2 µM; actives 0.9% (n = 130,000);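 active = inhibition above the mean plus 3 SD, with well images judged a real hit on visual review, cut at about 60% in these data, passing the limit was not always enough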
RAM inhibit = blocks the yeast RAM network. S. cerevisiae dse1pr::URA3 reporter, 5-FOA growth OD615, 2 d; analog-sensitive cbk1-as2 kinase mutant strain. inhibition, % at 50 µM. actives 1.8% (n = 190,000);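 active = inhibition above a set limit, 3 SD over mean compound inhibition, cut at about 8.4% in these data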;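 note: 0% = DMSO-only wells with no growth and 100% = 10 µM 1-NA-PP1 full growth; inhibition rescues growth on 5-FOA so higher OD means more RAM inhibition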
Yeast lifespan up = yeast lifespan extension | S. cerevisiae growth with nicotinamide, OD615; deaD strain in restrictive glucose medium | inhibition of the nicotinamide effect, % at 10 µM | actives 0.68% (n = 130,000) | AID 775;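 active = inhibition above a set limit, placed 3 SD over the median of all compounds, cut at about 26% in these data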;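 note: 0% = nicotinamide-treated wells and 100% = cells grown without nicotinamide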
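assay system = DeaD-strain S. cerevisiae | measured by = absorbance at 615 nm | probe or stimulus = nicotinamide 1.5 mM | buffer or medium = CSMM-D glucose medium, restrictive | times = 48 h at 30 °C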
Starred values were filed as active, the others as inactive; . = not tested or not shown.

SMILES | Yeast growth inh | Insulin prom up | Insulin prom inh | RAM inhibit | Yeast lifespan up
CCOC(=O)C(NC(C)=O)(NC(C)C)C(F)(F)F (configuration not stated) | . | 0.49 | . | . | .
COc1ccc([N+](=O)[O-])cc1NC(=O)c1ccc(N(Cc2ccccc2Cl)S(C)(=O)=O)cc1 | -14.6 | 0.35 | -15.4 | 3.7 | -1.2
COc1ccccc1C1(O)CCN(CC(=O)Nc2nc(-c3ccccc3)cs2)CC1 | . | -0.98 | . | -0.4 | .
CCOC(=O)c1c(C)oc2c1c(C=NCc1ccccn1)c(O)c1ccccc12 | -59.1 | 0.19 | . | 3.4 | 31.4*
COc1ccc(C(=O)Nc2ccc(C(=O)OCC(=O)c3ccccc3)cc2)cc1 | -13.2 | -0.39 | . | 1.1 | -17.6
Cc1cccc(/C(N)=N/OC(=O)C23CC4CC(CC(C4)C2)C3)c1 | 5.0 | 0.32 | 0.0 | -1.2 | 0.3
CSc1ccc(S(=O)(=O)NCc2ccc(Cl)cc2Cl)cc1 | -70.1 | -0.16 | 48.3 | 1.8 | 87.6*
C=CCN(CC=C)c1nc2ccccc2nc1C(C#N)C(=O)OC(C)C (configuration not stated) | -33.8 | . | -46.9 | 0.9 | 36.1*
O=C(COc1ccccc1)Nc1ccc([N+](=O)[O-])cc1 | -4.1 | 0.37 | -103.5 | 2.9 | -7.8
Cc1cccc(Nc2nnc(SCC(=O)NCc3cccs3)s2)c1 | . | 0.35 | -11.8 | 8.5* | .
O=C1c2ccccc2-c2onc3ccc(NCCCn4ccnc4)c1c23 | -44.4 | . | -56.8 | 37.9* | 79.7*
COCCCNS(=O)(=O)c1ccc2c(c1)OCCO2 | -26.2 | 0.43 | . | 2.2 | -3.7
O=C(CN1CCc2ccccc21)NN1CC(=O)N(c2ccccc2)CC1=O | . | -0.12 | . | . | .
CC1(C)Cc2nc3scc(NC(=O)c4ccccc4)c3cc2CO1 | . | -0.03 | . | . | .
CNC(=O)C1CC(=O)N/C(=N/N=C(\C)c2cccs2)S1 (configuration not stated) | -52.0 | 3.72* | 26.3 | -0.9 | -0.7
C=CCOC(=O)C(C#N)c1nc2ccccc2nc1N1CCN(c2ccccc2OC)CC1 (configuration not stated) | -42.9 | -1.79 | -71.9 | 2.3 | -0.2
COc1ccccc1CC1S/C(=N/N=C/c2ccco2)NC1=O (configuration not stated) | . | -0.26 | -33.3 | 4.2 | .
O=c1cc(CSc2nnnn2-c2ccccc2)nc2scc(-c3ccccc3)n12 | 9.8 | 0.46 | 34.2 | 0.7 | -6.9
C=CCS(=O)(=O)N1CCC(CCOc2ccccc2)(C(=O)OCC)CC1 | . | 0.53 | . | 2.7 | .
Cc1cccc(/C=N/NC(=O)c2ccc(Br)cc2)c1 | -41.6 | -0.22 | . | 2.2 | -1.6
O=C(C1=C(O)/C(=C/c2ccc(O)cc2)CCC1)C(F)(F)F | 100.2* | . | -160.5 | -2.0 | .
COc1ccc2nc(NC(=O)CCc3cc(OC)c(OC)c(OC)c3)sc2c1 | . | -0.86 | . | 7.0 | .
Cc1cc(C)c[n+](-c2nc3ccccc3nc2[N-]S(=O)(=O)c2ccc(Br)s2)c1 | -18.4 | 0.12 | -93.5 | 0.1 | -2.3
Cc1ccc(-c2cn3cccc(C)c3n2)cc1 | . | -0.01 | 72.7* | 0.7 | .
Cc1cc(CSc2ccccc2)ccc1NC(=O)COc1ccccc1 | -27.3 | -0.74 | -41.7 | 8.6* | -5.3
SMILES | Yeast growth inh | Insulin prom up | Insulin prom inh | RAM inhibit | Yeast lifespan up
CCc1ccc(NC(=O)c2cc(C(C)C)on2)cc1 | -2.2 | 3.36* | 9.7 | -0.1 | -15.6
Cc1cc(C)cc(NC(=O)c2ccc(Cn3nc(C)c(Cl)c3C)o2)c1 | -11.1 | . | 0.0 | 4.4 | .
COc1ccccc1-c1nc(C#N)c(N2CCN(C(c3ccccc3)c3ccccc3)CC2)o1 | -24.5 | -0.51 | 72.7* | 3.8 | -5.9
CC(C)(C)c1ccc(C(=O)Nc2cccc([N+](=O)[O-])c2)cc1 | -52.9 | -1.22 | 72.4* | 2.1 | -3.6
O=C(Cn1cnc2c(oc3ccccc32)c1=O)NCc1ccco1 | -58.0 | 1.22 | 81.8* | 1.2 | -4.9
Cc1sc2nc(SCC(=O)NCc3cccs3)[nH]c(=O)c2c1C | -34.2 | 0.23 | 90.9* | 0.9 | -22.9
CC12CC(c3ccccc3O1)C(C(=O)N1CCOCC1)C(=O)N2 (configuration not stated) | -41.7 | -0.04 | 71.4* | 0.2 | -14.3
Cc1cccc(Nc2nnc(SCC(=O)NCc3cccs3)s2)c1C | -5.5 | 0.04 | -11.1 | -1.1 | 2.5
CC(=O)Nc1nc2ccccc2n1CCN1CCOCC1 | -2.8 | 0.11 | -2.8 | 0.9 | .
O=C1OCC(CO)(CO)N=C1NNc1cc(Cl)ccc1Cl | 64.2* | . | -32.1 | -0.6 | -14.7
CSC1=NS(=O)(=O)c2c(C)nn(C)c2S1 | . | -0.18 | . | . | .
O=C(CC1SC2=NCCN2C1=O)Nc1ccc(Cl)cc1 (configuration not stated) | -42.0 | -0.88 | 76.9* | 3.2 | -12.6
O=C(NC1=NCCS1)C1Cc2ccccc2CN1C(=O)c1ccccc1 (configuration not stated) | -41.4 | 3.06* | 0.0 | 0.2 | -4.3
Cc1cccc(NC(=O)CN2C(=O)N/C(=C/c3cc(C)n(-c4ccncc4)c3C)C2=O)c1 | -11.2 | -0.09 | 7.1 | -1.5 | 1.1
CC1Cc2ccccc2N1C(=O)CCn1c(=O)sc2ccccc21 (configuration not stated) | . | -1.6 | . | . | .
O=C(NC(=S)NNC(=O)c1ccc(Cl)cc1Cl)c1cccnc1 | -5.8 | -0.06 | -18.5 | -0.8 | 44.0*
Cc1cccc(NC(=O)CSc2nc3[nH]ncc3c(=O)[nH]2)c1C | -29.1 | 0.17 | 26.7 | 11.0* | 2.1
N#CCCn1cc(/C=N/NC(N)=S)c(-c2ccc(-c3ccccc3)cc2)n1 | . | -0.34 | 57.1 | 3.0 | .
COc1ccccc1OCCC(=O)OCC(=O)c1[nH]c(C)c(C(C)=O)c1C | . | . | . | 2.6 | .
Cc1cccnc1Nc1nc(-c2ccc(O)cc2O)cs1 | -5.1 | -1.13 | 56.2 | 1.0 | -4.5
CC(=O)Nc1ccc(S(=O)(=O)N(c2cccnc2)S(=O)(=O)c2ccc(NC(C)=O)cc2)cc1 | -10.8 | -0.57 | 6.2 | 10.0* | .
CC(Sc1nc(-c2ccccc2)cc(C(F)(F)F)n1)C(=O)Nc1sc2c(c1C#N)CCC2 (configuration not stated) | -31.1 | -0.78 | 20.8 | 10.0* | 1.3
CCN(CC)S(=O)(=O)c1cccc(NC(=O)c2ccccc2Br)c1 | . | -0.03 | 76.9* | 3.7 | .
C#CCn1c(=NC(=O)c2cc(-c3cccs3)nc3ccccc23)sc2cc(S(N)(=O)=O)ccc21 | -27.7 | -1.6 | 0.0 | 9.7* | 3.0
CCSc1nc2c(cnn2-c2ccccc2)c(=O)n1N | . | 0.74 | . | . | .
CC(C)CCSc1nc(N2CCOCC2)c2c(c1C#N)CC(C)(C)OC2 | -43.1 | -1.26 | . | 10.2* | -2.1
O=C(Cc1cccs1)NNC(=S)NC(=O)c1ccccc1 | 86.5* | -0.11 | 3.7 | 0.0 | 7.1
CCCC[C@H](CN(N=O)[C@@H](Cc1ccccc1)CN(C)N=O)N(CCc1ccccc1)N=O | . | -0.89 | . | 8.9* | .
Cc1ccc(Cn2nnnc2CN2CCC(O)(c3cccnc3)CC2)cc1 | . | 0.63 | 78.6* | 1.1 | .
CCCc1cc(C(F)(F)F)c(C#N)c(=O)[nH]1 | -25.7 | 0.3 | 67.9* | 0.9 | -2.4

Source: PubChem (several laboratories)
